Source: ChEMBL document CHEMBL4765238, “Structure-Based Discovery and Optimization of Benzo[ d]isoxazole Derivatives as Potent and Selective BET Inhibitors for Potential Treatment of Castration-Resistant Prostate Cancer (CRPC)” (J Med Chem, 2018)

Assays:
[1] = target: T1, Bromodomain-containing protein 4 (Homo sapiens, UniProt O60885); assay: Binding affinity to human recombinant His6-tagged BRD4 bromodomain 1 (N44 to E168 residues) expressed in Escherichia coli BL21 (DE3) cells assessed as change in melting temperature at 200 uM incubated for 30 mins by SYPRO orange dye based thermal shift assay
How it was run: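 Thermal shift assay measuring change in melting temperature of each isolated bromodomain module in the presence of compound versus without.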

[2] = target: T1, Bromodomain-containing protein 4; assay: Inhibition of HYSGRGK(Ac)GGK(Ac)GLGK(Ac)GGAK(Ac)RHRK(Biotin)-OH binding to recombinant human His6-tagged BRD4 bromodomain 1 (N44 to E168 residues) expressed in Escherichia coli BL21 (DE3) cells measured after 2 hrs by Alphascreen assay
[3] = test system: VCaP; assay: cells; settings: Homo sapiens, 144 h, read-out: INH
[4] = test system: LNCaP C4-2B; assay: Antiproliferative activity against AR-positive human C4-2B cells assessed as reduction in cell viability incubated for 96 hrs by cell-titer glo assay; format: functional, cell-based
How it was run: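 Prostate cancer cells treated across a concentration range; viability read by CellTiter-Glo luminescence; experiments in triplicate; IC50 derived from the dose–response curves.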

[5] = target: T1, Bromodomain-containing protein 4; assay: Inhibition of BRD4 bromodomain 1 (unknown origin) by fluorescence polarization assay

COc1cc2onc(C)c2cc1NS(=O)(=O)c1cc(Cl)ccc1OC
ΔTm [1]: 8.7 °C | IC50 [2]: 160 nM

Cc1cc2onc(C)c2cc1NS(=O)(=O)c1ccccc1C(=O)O
ΔTm [1]: 3.8 °C | IC50 [2]: 5810 nM

COc1ccc(Br)cc1S(=O)(=O)Nc1cc2c(C)noc2cc1OCC(=O)O
ΔTm [1]: 6.2 °C | IC50 [2]: 580 nM

COc1ccc(S(=O)(=O)Nc2cc3c(C)noc3cc2C)cc1
ΔTm [1]: 1.5 °C | IC50 [2]: > 20000 nM

CCCCn1c(-c2ccc3onc(C)c3c2)nc2ccc(N3CCOCC3)cc21
ΔTm [1]: 5.9 °C | IC50 [2]: 1160 nM

Cc1cc2onc(C)c2cc1NS(=O)(=O)c1cccc(Cl)c1Cl
ΔTm [1]: 4 °C | IC50 [2]: 3550 nM

COc1ccc(Br)cc1S(=O)(=O)Nc1cc2c(C)noc2cc1OCC(=O)NCCN1CCOCC1
ΔTm [1]: 4.8 °C | IC50 [2]: 2270 nM

Cc1cc2onc(C)c2cc1NS(=O)(=O)c1ccccc1Br
ΔTm [1]: 4.4 °C | IC50 [2]: 1840 nM

COc1ccc(Cl)cc1S(=O)(=O)Nc1cc2c(C)noc2cc1C
ΔTm [1]: 6.5 °C | IC50 [2]: 1050 nM

CCCn1c(-c2ccc3onc(C)c3c2)nc2ccc(N3CCOCC3)cc21
ΔTm [1]: 6.5 °C | IC50 [2]: 1370 nM

Cc1cc2onc(C)c2cc1NS(=O)(=O)c1ccc([N+](=O)[O-])cc1
ΔTm [1]: 0.5 °C | IC50 [2]: > 20000 nM

CCCCS(=O)(=O)Nc1cc2c(C)noc2cc1C
ΔTm [1]: 5 °C | IC50 [2]: 2550 nM

CCOc1cc2onc(C)c2cc1NS(=O)(=O)c1cc(Br)ccc1OC
ΔTm [1]: 9.2 °C | IC50 [2]: 150 nM

COc1cc2onc(C)c2cc1NS(=O)(=O)c1cc(Cl)ccc1Cl
ΔTm [1]: 7.3 °C | IC50 [2]: 440 nM

COCCn1c(-c2cc(Br)c3onc(C)c3c2)nc2ccc(N3CCOCC3)cc21
ΔTm [1]: 4.5 °C | IC50 [2]: > 20000 nM

Cc1cc2onc(C)c2cc1NS(=O)(=O)c1c(Cl)cccc1Cl
ΔTm [1]: 1.1 °C | IC50 [2]: > 20000 nM

COc1ccc(OC)c(S(=O)(=O)Nc2cc3c(C)noc3cc2C)c1
ΔTm [1]: 2 °C | IC50 [2]: 10700 nM

COc1ccc(Br)cc1S(=O)(=O)Nc1cc2c(C)noc2cc1C
ΔTm [1]: 7.5 °C | IC50 [2]: 620 nM

Cc1cc2onc(C)c2cc1NS(=O)(=O)c1ccc(F)cc1
ΔTm [1]: 2 °C | IC50 [2]: 9820 nM

Cc1cc2onc(C)c2cc1NS(=O)(=O)c1ccccc1
ΔTm [1]: 2 °C | IC50 [2]: 4960 nM

CCS(=O)(=O)Nc1cc2c(C)noc2cc1C
ΔTm [1]: 3 °C | IC50 [2]: 5300 nM

Cc1noc2ccc(-c3nc4ccc(N5CCOCC5)cc4n3CC3CC3)cc12
ΔTm [1]: 6.5 °C | IC50 [2]: 1410 nM

Cc1noc2ccc(-c3nc4ccc(N5CCOCC5)cc4n3CC3CCCCC3)cc12
ΔTm [1]: 5.4 °C | IC50 [2]: 180 nM

CCCOc1cc2onc(C)c2cc1NS(=O)(=O)c1cc(Br)ccc1OC
ΔTm [1]: 6 °C | IC50 [2]: 420 nM

COc1cc2onc(C)c2cc1NS(=O)(=O)c1ccccc1Cl
ΔTm [1]: 7.8 °C | IC50 [2]: 220 nM

COc1ccccc1S(=O)(=O)Nc1cc2c(C)noc2cc1C
ΔTm [1]: 6.6 °C | IC50 [2]: 830 nM

Cc1cc2onc(C)c2cc1NS(=O)(=O)c1ccc(Cl)cc1
ΔTm [1]: 1 °C | IC50 [2]: > 20000 nM

Cc1noc2c(Br)cc(-c3nc4ccc(N5CCOC[C@@H]5C)cc4n3CC3CCCCC3)cc12
ΔTm [1]: 7.2 °C | IC50 [2]: 320 nM

CCC(C)n1c(-c2ccc3onc(C)c3c2)nc2ccc(N3CCOCC3)cc21 (stereo not drawn)
ΔTm [1]: 4.8 °C | IC50 [2]: 3620 nM

COC(=O)c1ccccc1S(=O)(=O)Nc1cc2c(C)noc2cc1C
ΔTm [1]: 3 °C | IC50 [2]: 6930 nM

Cc1noc2c(Br)cc(-c3nc4ccc(N5CCOCC5)cc4n3CC3CC3)cc12
ΔTm [1]: 6 °C | IC50 [2]: 2360 nM

COc1cc2onc(C)c2cc1NS(=O)(=O)c1cc(C)ccc1OC
ΔTm [1]: 7.8 °C | IC50 [2]: 470 nM

COc1ccc(Br)cc1S(=O)(=O)Nc1cc2c(C)noc2cc1O
ΔTm [1]: 9.2 °C | IC50 [2]: 230 nM

COc1ccc(C)cc1S(=O)(=O)Nc1cc2c(C)noc2cc1C
ΔTm [1]: 4.6 °C | IC50 [2]: 2130 nM

Cc1cc2onc(C)c2cc1NS(=O)(=O)C1CCCCC1
ΔTm [1]: 4.5 °C | IC50 [2]: 2240 nM

Cc1cc2onc(C)c2cc1NS(=O)(=O)c1ccccc1Cl
ΔTm [1]: 5.2 °C | IC50 [2]: 1590 nM

Cc1noc2ccc(-c3nc4ccc(N5CCOCC5)cc4n3Cc3ccccc3)cc12
ΔTm [1]: 6 °C | IC50 [2]: 1670 nM

Cc1cc2onc(C)c2cc1NS(=O)(=O)C1CCCC1
ΔTm [1]: 5 °C | IC50 [2]: 3050 nM

CNC(=O)c1ccc(N2C(=S)N(c3ccc(C#N)c(C(F)(F)F)c3)C(=O)C2(C)C)cc1F [ENZALUTAMIDE]
inhibition at 33 µM [3]: 50% | IC50 [4]: 18000 nM

CCCn1c(-c2cc(Br)c3onc(C)c3c2)nc2ccc(N3CCOCC3)cc21
ΔTm [1]: 6.2 °C | IC50 [2]: 1800 nM

Cc1cc2onc(C)c2cc1NS(=O)(=O)c1cc(Cl)ccc1Cl
ΔTm [1]: 5 °C | IC50 [2]: 2350 nM

COc1ccc(Br)cc1S(=O)(=O)Nc1cc2c(C)noc2cc1OCC(=O)NCCNC(C)=O
ΔTm [1]: 5.4 °C | IC50 [2]: 750 nM

CCCS(=O)(=O)Nc1cc2c(C)noc2cc1C
ΔTm [1]: 4.5 °C | IC50 [2]: 2470 nM

CCOC(=O)C[C@@H]1N=C(c2ccc(Cl)cc2)c2cc(OC)ccc2-n2c(C)nnc21
IC50 [5]: 631 nM

CCNC(=O)COc1cc2onc(C)c2cc1NS(=O)(=O)c1cc(Br)ccc1OC
ΔTm [1]: 5.1 °C | IC50 [2]: 1600 nM

CCCCn1c(-c2cc(Br)c3onc(C)c3c2)nc2ccc(N3CCOCC3)cc21
ΔTm [1]: 7.2 °C | IC50 [2]: 520 nM

COCCn1c(-c2ccc3onc(C)c3c2)nc2ccc(N3CCOCC3)cc21
ΔTm [1]: 5 °C | IC50 [2]: 4420 nM
